# Measurements as given in ChEMBL document CHEMBL1129371, “Bis tertiary amide inhibitors of the HIV-1 protease generated via protein structure-based iterative design” (J Med Chem, 1996).
# Tests used:
# [1] = Pharmacokinetic parameter Cmax determined after intravenous administration of 50 mg/kg to rat; assay type: ADME, organism-based; set-up: dose 50 mg/kg, route intravenous; conditions: in vivo
# [2] = Pharmacokinetic parameter Cmax determined after oral administration of 50 mg/kg to rat; assay type: ADME, organism-based; set-up: dose 50 mg/kg, route oral; conditions: in vivo
# [3] = Pharmacokinetic parameter Cmax determined after peroral administration of 25 mg/kg to monkey; assay type: ADME, organism-based; set-up: dose 25 mg/kg, route oral; conditions: simiiformes, in vivo, po
# [4] = Oral bioavailability in rat (dose 50 mg/kg); assay type: ADME, organism-based; conditions: in vivo
# [5] = molecular target: T1, Human immunodeficiency virus type 1 protease (Human immunodeficiency virus 1, UniProt Q72874); assay: Binding affinity against HIV-1 protease
# [6] = Pharmacokinetic parameter half life determined after intravenous administration of 50 mg/kg to rat; assay type: ADME, organism-based; set-up: dose 50 mg/kg, route intravenous; conditions: in vivo
# [7] = system: Human immunodeficiency virus 1; assay: (§1) Effective dose against inhibition of HIV-1 protease in CEM cells; assay type: functional; conditions: Human immunodeficiency virus 1, CCRF-CEM; read-out: ED50 (the source's name)
# Method in brief: (§2)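 HIV-1-induced killing of CEM-SS cells; cell viability read by MTT tetrazolium metabolism. ED50 = concentration giving 50% inhibition of HIV-1-induced cell death. Run at Southern Research Institute.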
# [8] = Pharmacokinetic parameter Cmax determined after peroral administration of 15 mg/kg to dog; conditions: in vivo, po
# [9] = Pharmacokinetic parameter half life determined after peroral administration of 15 mg/kg to dog; conditions: in vivo, po
# [10] = Toxic concentration at which 50% of CEM-SS cells were viable (uninfected with virus) as determined by metabolism of MTT in(uM).; assay type: toxicity, cell-based; conditions: human, read-out: TC50 (the source's name)
# Method in brief: (§3)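 Uninfected CEM-SS cells; viability read by MTT metabolism. TC50 = concentration giving 50% reduction in number of viable cells; reported in μM.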
# [11] = system: CCRF-CEM; assay: Antiviral activity againsy HIV-1 in CEM cells; assay type: functional; conditions: Homo sapiens, read-out: ED50 (the source's name); method in brief: as §2
# [12] = molecular target: T1, Human immunodeficiency virus type 1 protease; assay: Compound was tested for binding affinity against HIV protease
# [13] = system: Rattus norvegicus; assay: Pharmacokinetic parameter Cmax determined after oral administration of 50 mg/kg to rat; No levels; assay type: ADME, organism-based; set-up: dose 50 mg/kg, route oral; conditions: in vivo
# [14] = Pharmacokinetic parameter Cmax determined after intravenous administration of 60 mg/kg to rat; assay type: ADME, organism-based; set-up: dose 60 mg/kg, route intravenous; conditions: in vivo
# [15] = Pharmacokinetic parameter half life determined after intravenous administration of 60 mg/kg to rat; assay type: ADME, organism-based; set-up: dose 60 mg/kg, route intravenous; conditions: in vivo
# [16] = system: Rattus norvegicus; assay: Fraction of compound bio available orally in rat at dosage 50(mg/kg) by po administration.; conditions: in vivo
# [17] = Toxic concentration at which 50% of CEM-SS cells were viable (uninfected with virus) as determined by metabolism of MTT; assay type: toxicity, cell-based; conditions: human, read-out: TC50 (the source's name); method in brief: as §3
# [18] = system: CEM-SS; assay: as §1; assay type: functional; conditions: Homo sapiens, read-out: ED50 (the source's name); method in brief: as §2
# [19] = Maximal concentration in monkey plasma after 25 mg/kg oral dose; assay type: ADME, organism-based; set-up: dose 25 mg/kg, route oral; conditions: simiiformes
# [20] = Fraction of compound bio available orally in rat at dosage 50(mg/kg) by po administration; assay type: ADME, organism-based; conditions: in vivo
# [21] = Pharmacokinetic parameter half life determined after oral administration of 15 mg/kg to dog; assay type: ADME, organism-based, Canis lupus familiaris; set-up: dose 15 mg/kg, route oral; conditions: in vivo
# [22] = Pharmacokinetic parameter Cmax determined after oral administration of 15 mg/kg to dog; conditions: in vivo
# [23] = Pharmacokinetic parameter Cmax determined after peroral administration of 15 mg/kg to dog; assay type: ADME, organism-based, Canis lupus familiaris; set-up: dose 15 mg/kg, route oral; conditions: in vivo, po
# [24] = Pharmacokinetic parameter Cmax determined after peroral administration of 25 mg/kg to monkey; No levels; assay type: ADME, organism-based; set-up: dose 25 mg/kg, route oral; conditions: simiiformes, in vivo, po
# [25] = Toxic concentration at which 50% of CEM-SS cells were viable (uninfected with virus) as determined by metabolism of MTT in(uM); assay type: toxicity, cell-based; conditions: human, read-out: TC50 (the source's name); method in brief: as §3
# [26] = Pharmacokinetic parameter Cmax determined after intravenous administration of 25 mg/kg to monkey; assay type: ADME, organism-based; set-up: dose 25 mg/kg, route intravenous; conditions: simiiformes, in vivo
# [27] = Pharmacokinetic parameter Cmax determined after peroral administration of 50 mg/kg to rat; assay type: ADME, organism-based; set-up: dose 50 mg/kg, route oral; conditions: in vivo, po
# [28] = Fraction of compound bio available orally in dog at dosage 15(mg/kg) by po administration.; assay type: ADME, organism-based, Canis lupus familiaris; conditions: in vivo
# [29] = Fraction of compound bio available orally in dog at dosage 30(mg/kg) by po administration.; assay type: ADME, organism-based, Canis lupus familiaris; conditions: in vivo
# [30] = Pharmacokinetic parameter half life determined after peroral administration of 25 mg/kg to monkey; assay type: ADME, organism-based; set-up: dose 25 mg/kg, route oral; conditions: simiiformes, in vivo, po
# [31] = Pharmacokinetic parameter half life determined after intravenous administration of 15 mg/kg to dog; assay type: ADME, organism-based, Canis lupus familiaris; set-up: dose 15 mg/kg, route intravenous; conditions: in vivo
# [32] = Pharmacokinetic parameter half life determined after intravenous administration of 25 mg/kg to monkey; assay type: ADME, organism-based; set-up: dose 25 mg/kg, route intravenous; conditions: simiiformes, in vivo
# [33] = Pharmacokinetic parameter Cmax determined after oral administration of 30 mg/kg to dog; conditions: in vivo
# [34] = Fraction of compound bio available orally in monkey at dosage 25(mg/kg) by po administration.; conditions: primates, in vivo
# [35] = Pharmacokinetic parameter Cmax determined after oral administration of 30 mg/kg abd antacid (CaCO3 dosed orally 10 min prior to and 60 min postdosing) to dog; conditions: in vivo
# [36] = Pharmacokinetic parameter half life determined after peroral administration of 30 mg/kg abd antacid (CaCO3 dosed orally 10 min prior to and 60 min postdosing) to dog; conditions: in vivo, po
smiles,measurement,setting,value
CCC1(N(CCO)C(=O)c2ccccc2CCC(O)Cc2ccc(C)cc2C(=O)N(CC(CO)CO)C(C)(C)c2ccccc2)CCCC1 (configuration not stated),Cmax,[1],52200 ng/mL
same,Cmax,[2],1160 ng/mL
same,Cmax,[3],810 ng/mL
same,bioavailability,[4],7%
same,Ki,[5],10 nM
same,half-life,[6],1 h
same,EC50,[7],950 nM
same,Cmax,[8],1170 ng/mL
same,half-life,[9],0.34 h
CC(C)(C)N(CCO)C(=O)c1ccccc1CC(O)CSc1ccccc1C(=O)N(CCO)C(C)(C)C (configuration not stated),Ki,[5],18000 nM
CCC1(N(CCO)C(=O)c2ccccc2CCC(O)Cc2ccc(C)cc2C(=O)N(CCO)C(C)(C)c2ccc(OCCN3CCOCC3)cc2)CCCC1 (configuration not stated),Ki,[5],9 nM
same,EC50,[7],840 nM
Cc1ccc(CC(O)CCc2ccccc2C(=O)N(CCO)C(C)(C)C)c(C(=O)N(CCO)C(C)(C)c2ccccc2)c1 (configuration not stated),Ki,[5],63 nM
same,EC50,[7],4200 nM
CCCC(CC)(CC)N(CCO)C(=O)c1cc(C)ccc1CC(O)CCc1ccccc1C(=O)N(CCO)C1(CC)CCCC1 (configuration not stated),Ki,[5],6 nM
same,EC50,[7],1370 nM
CC(C)(C)N(CCO)C(=O)c1ccccc1CCC(O)Cc1ccccc1C(=O)N(CCO)[C@@]12CCCC[C@@H]1CCC2 (relative stereo),Ki,[5],64 nM
same,EC50,[7],7600 nM
CC(C)(C)N(CCO)C(=O)c1ccccc1CCC(O)Cc1ccccc1C(=O)N(CCO)C(C)(C)c1ccccc1 (configuration not stated),CC50,[10],> 150000 nM
same,Ki,[5],90 nM
same,EC50,[7],3400 nM
CCCC(CC)(CC)N(CCO)C(=O)c1ccccc1CC(O)CCc1ccccc1C(=O)N(CCO)C(C)(C)C (configuration not stated),Ki,[5],110 nM
same,EC50,[7],3700 nM
CC(C)(C)NC(=O)c1ccccc1CCC(O)Cc1ccccc1C(=O)NC(C)(C)C (configuration not stated),Ki,[5],20000 nM
CCC1(N(CCO)C(=O)c2ccccc2CCC(O)Cc2ccc(C)cc2C(=O)N(CCC(O)CO)C(C)(C)c2ccccc2)CCCC1 (configuration not stated),Cmax,[1],111000 ng/mL
same,Cmax,[2],840 ng/mL
same,bioavailability,[4],2%
same,Ki,[5],10 nM
same,half-life,[6],1.3 h
same,EC50,[7],860 nM
CCC1(N(CCO)C(=O)c2ccccc2CCC(O)Cc2ccc(C)cc2C(=O)N(CC2COC(C)(C)OC2)C(C)(C)c2ccccc2)CCCC1 (configuration not stated),EC50,[11],590 nM
same,Ki,[12],4 nM
CC(C)(C)N(CCO)C(=O)c1ccccc1CCC(O)Cc1ccccc1C(=O)N(CCO)C(C)(C)C (configuration not stated),CC50,[10],> 150000 nM
same,EC50,[7],36000 nM
CC(C)(C)N(CCO)C(=O)c1ccccc1CCC(O)Cc1ccccc1C(=O)N(CCO)C(C)(C)c1ccc2ccccc2c1 (configuration not stated),Ki,[5],145 nM
same,EC50,[7],7200 nM
CCN(C(=O)c1ccccc1CC(O)CCc1ccccc1C(=O)N(CCO)C1(CC)CCCC1)C(C)(C)c1ccccc1 (configuration not stated),Ki,[5],51 nM
same,EC50,[7],1700 nM
CCC1(N(CCO)C(=O)c2ccccc2CCC(O)Cc2ccc(C)cc2C(=O)N(CCO)C(C)(C)C2CCOCC2)CCCC1 (configuration not stated),Ki,[5],35 nM
same,EC50,[7],1110 nM
Cc1ccc(CCC(O)Cc2ccccc2C(=O)N(CCO)C(C)(C)c2ccccc2)c(C(=O)N(CCO)C(C)(C)C)c1 (configuration not stated),Ki,[5],150 nM
same,EC50,[7],4900 nM
CCC1(N(CCO)C(=O)c2ccccc2CCC(O)Cc2ccc(C)cc2C(=O)N(CCO)C(C)(C)c2ccc(O)cc2)CCCC1 (configuration not stated),Cmax,[1],41300 ng/mL
same,Cmax,[13],No levels
same,bioavailability,[4],0%
same,Ki,[5],6 nM
same,half-life,[6],1.4 h
same,EC50,[7],880 nM
CCC1(N(CCO)C(=O)c2ccccc2CCC(O)Cc2ccc(C)cc2C(=O)N(CCO)C(C)(C)c2ccc(OCc3cccnc3)cc2)CCCC1 (configuration not stated),Cmax,[14],87200 ng/mL
same,Cmax,[2],860 ng/mL
same,half-life,[15],1 h
same,Ki,[5],2 nM
same,EC50,[7],650 nM
same,bioavailability,[16],5%
CC(C)(C)NC(=O)[C@@H]1C[C@@H]2CCCC[C@@H]2CN1C[C@@H](O)[C@H](Cc1ccccc1)NC(=O)[C@H](CC(N)=O)NC(=O)c1cnc2ccccc2c1,CC50,[17],> 10000 nM
same,Ki,[12],0.9 nM
same,EC50,[18],2 nM
Cc1ccc(CC(O)CCc2ccccc2C(=O)N(CCO)C(C)(C)c2ccccc2)c(C(=O)N(CCO)C(C)(C)c2ccccc2)c1 (configuration not stated),Cmax,[1],88900 ng/mL
same,Cmax,[2],1200 ng/mL
same,Cmax,[19],860 ng/mL
same,bioavailability,[20],34%
same,half-life,[21],2.07 h
same,Ki,[5],18 nM
same,half-life,[6],0.5 h
same,EC50,[7],810 nM
same,Cmax,[22],390 ng/mL
CC(C)(C)NC(=O)c1ccccc1C[C@@H](O)[C@H](Cc1ccccc1)NC(=O)[C@H](CC(N)=O)NC(=O)c1cnc2ccccc2c1,CC50,[17],122000 nM
same,EC50,[7],20 nM
CC(C)(C)NC(=O)c1ccccc1SCC(O)Cc1ccccc1C(=O)N(CCO)C(C)(C)C (configuration not stated),Ki,[5],34000 nM
CCC1(N(CCO)C(=O)c2ccccc2CCC(O)Cc2ccc(C)cc2C(=O)N(CCO)C2(c3ccccc3)CCCC2)CCCC1 (configuration not stated),Ki,[5],0.4 nM
same,EC50,[7],790 nM
CCC1(N(CCO)C(=O)c2ccccc2CCC(O)Cc2ccc(Cl)cc2C(=O)N(CCO)C(C)(C)c2ccccc2)CCCC1 (configuration not stated),Cmax,[1],111000 ng/mL
same,Cmax,[2],1400 ng/mL
same,Cmax,[23],590 ng/mL
same,Cmax,[24],No levels
same,bioavailability,[4],31%
same,CC50,[10],97000 nM
same,Ki,[5],2 nM
same,half-life,[6],1.7 h
same,EC50,[7],720 nM
CC(C)(C)N(CCO)C(=O)c1ccccc1CCC(O)Cc1ccccc1C(=O)N(CCO)C(C)(C)Cc1ccccc1 (configuration not stated),Ki,[5],1300 nM
CC(C)(c1ccccc1)N(CCO)C(=O)c1ccccc1CCC(O)Cc1ccccc1C(=O)N(CCO)C(C)(C)c1ccccc1 (configuration not stated),CC50,[25],122000 nM
same,Ki,[5],21 nM
same,EC50,[7],2200 nM
CCC1(N(CCO)C(=O)c2ccccc2CCC(O)Cc2ccc(C)cc2C(=O)N(CCO)C(C)(C)c2ccccc2)CCCC1 (configuration not stated),Cmax,[26],18300 ng/mL
same,Cmax,[1],88400 ng/mL
same,Cmax,[3],1910 ng/mL
same,Cmax,[27],2780 ng/mL
same,bioavailability,[28],3%
same,bioavailability,[29],33%
same,bioavailability,[4],39%
same,half-life,[30],1.07 h
same,half-life,[31],0.24 h
same,half-life,[32],1.08 h
same,CC50,[10],103000 nM
same,Ki,[5],8 nM
same,half-life,[6],1.3 h
same,EC50,[7],780 nM
same,Cmax,[33],690 ng/mL
same,bioavailability,[34],32%
same,Cmax,[35],3260 ng/mL
same,half-life,[36],0.52 h
